# Experimental data as given in ChEMBL document CHEMBL1132324, “Structure-activity relationships in 1,4-benzodioxan-related compounds. 6. Role of the dioxane unit on selectivity for alpha(1)-adrenoreceptor subtypes” (J Med Chem, 1999).
# Legend:
# [1] = target: T1, Alpha-1B adrenergic receptor (Homo sapiens) (UniProt P35368); test: The binding affinity was evaluated on cloned human alpha-1B adrenergic receptor expressed in chinese hamster ovary(CHO) cells by using [3H]prazosin as radioligand.; assay type: cell-based
# T1 sequence (whole entry): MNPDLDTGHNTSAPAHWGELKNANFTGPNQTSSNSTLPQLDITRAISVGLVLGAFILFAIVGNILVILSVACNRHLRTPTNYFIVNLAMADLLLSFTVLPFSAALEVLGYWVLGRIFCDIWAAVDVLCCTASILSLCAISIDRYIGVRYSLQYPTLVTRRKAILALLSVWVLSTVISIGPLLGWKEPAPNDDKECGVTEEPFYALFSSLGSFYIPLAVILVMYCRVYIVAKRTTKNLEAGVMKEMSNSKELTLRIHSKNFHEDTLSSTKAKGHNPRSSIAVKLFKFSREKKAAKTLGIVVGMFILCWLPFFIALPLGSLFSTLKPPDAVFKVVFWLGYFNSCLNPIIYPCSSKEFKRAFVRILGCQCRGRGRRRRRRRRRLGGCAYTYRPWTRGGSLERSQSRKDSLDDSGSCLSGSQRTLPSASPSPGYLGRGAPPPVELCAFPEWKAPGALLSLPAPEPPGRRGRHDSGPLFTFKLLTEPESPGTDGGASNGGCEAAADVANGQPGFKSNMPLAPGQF
# Procedure, shortened: (§1)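 Membranes (30 μg protein) from CHO cells stably expressing each human α1 subtype, in 50 mM Tris-HCl pH 7.4. Incubated with 0.1–0.4 nM [3H]prazosin for 30 min at 25 °C, competitor 1 pM–10 μM. Nonspecific binding with 10 μM phentolamine. Ki by Cheng-Prusoff. 2–3 experiments in triplicate.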
# [2] = target: T2, Alpha-1A adrenergic receptor (Homo sapiens) (UniProt P35348); test: The binding affinity was evaluated on cloned human alpha-1A adrenergic receptor expressed in chinese hamster ovary(CHO) cells by using [3H]prazosin as radioligand.; assay type: cell-based; procedure, shortened: as §1
# T2 sequence (whole entry): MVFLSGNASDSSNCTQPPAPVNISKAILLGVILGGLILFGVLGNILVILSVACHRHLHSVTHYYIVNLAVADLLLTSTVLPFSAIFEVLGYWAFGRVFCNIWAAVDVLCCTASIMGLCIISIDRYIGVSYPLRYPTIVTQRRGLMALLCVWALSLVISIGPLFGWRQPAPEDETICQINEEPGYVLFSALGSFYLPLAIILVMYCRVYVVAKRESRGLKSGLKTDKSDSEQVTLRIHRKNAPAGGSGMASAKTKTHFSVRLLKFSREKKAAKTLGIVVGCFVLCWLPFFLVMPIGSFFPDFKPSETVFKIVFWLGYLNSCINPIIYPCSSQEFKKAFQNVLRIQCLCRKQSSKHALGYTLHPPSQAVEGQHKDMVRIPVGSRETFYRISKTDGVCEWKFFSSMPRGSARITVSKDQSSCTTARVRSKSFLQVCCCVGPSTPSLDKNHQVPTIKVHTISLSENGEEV
compound,measurement,setting,value
COc1cccc(OC)c1OCCNCC1C(=O)c2ccccc2OC1c1ccccc1 (configuration not stated),pKi,[1],6.84
same,pKi,[2],9.22
